The source made the active and inactive calls.
Legend:
Format in all cases: cell-based
[1] = target: Lysine-specific demethylase 6A (Homo sapiens) (UniProt O15550); experiment: Inhibition of KDM6A in human MCF-10A cell assessed as vimentin expression at 50 nM by immunostaining analysis
In short: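 MCF10A cells received TGFB (2.5 ng/ml; vehicle was 4 mM HCl with 0.1% BSA) to induce EMT, then TGFB was withdrawn in the presence of compound (50 nM) or DMSO. Cells were fixed and immunostained for vimentin and imaged by inverted fluorescence microscopy.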

[2] = target: Lysine-specific demethylase 6A (Homo sapiens) (UniProt O15550); experiment: Inhibition of KDM6A in human MCF-10A cell assessed as CCNA1 gene expression at 50 nM by qRT-PCR analysis
In short: (§1)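 MCF10A monolayers were exposed to TGFB at 2.5 ng/ml for 6 days to induce EMT, then cultured without TGFB for 10 days (MET) with compound at 50 nM or DMSO vehicle. Vehicle-only and TGFB-only arms served as references. RNA was analysed by qRT-PCR, normalised to GAPDH by 2^-ΔΔCt, and run in triplicate (mean ± SD). Significance was by unpaired t-tests with Holm-Sidak correction.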

[3] = target: Lysine-specific demethylase 6A (Homo sapiens) (UniProt O15550); experiment: Inhibition of KDM6A in human MCF-10A cell assessed as COBLL1 gene expression at 50 nM by qRT-PCR analysis; in short: as §1
[4] = target: Lysine-specific demethylase 6A (Homo sapiens) (UniProt O15550); experiment: Inhibition of KDM6A in human MCF-10A cell assessed as FZD8 gene expression at 50 nM by qRT-PCR analysis; in short: as §1
[5] = target: Lysine-specific demethylase 6A (Homo sapiens) (UniProt O15550); experiment: Inhibition of KDM6A in human MCF-10A cell assessed as MAP3K9 gene expression at 50 nM by qRT-PCR analysis; in short: as §1
[6] = target: Lysine-specific demethylase 6A (Homo sapiens) (UniProt O15550); experiment: Inhibition of KDM6A in human MCF-10A cell assessed as FAM117A gene expression at 50 nM by qRT-PCR analysis; in short: as §1
[7] = target: Lysine-specific demethylase 6A (Homo sapiens) (UniProt O15550); experiment: Inhibition of KDM6A in human MCF-10A cell assessed as PKP2 gene expression at 50 nM by qRT-PCR analysis; in short: as §1
[8] = target: Lysine-specific demethylase 6A (Homo sapiens) (UniProt O15550); experiment: Inhibition of KDM6A in human MCF-10A cell assessed as FAM60A gene expression at 50 nM by qRT-PCR analysis; in short: as §1
[9] = target: Lysine-specific demethylase 6A (Homo sapiens) (UniProt O15550); experiment: Inhibition of KDM6A in human MCF-10A cell assessed as C60ORF14 gene expression at 50 nM by qRT-PCR analysis; in short: as §1
[10] = target: Lysine-specific demethylase 6A (Homo sapiens) (UniProt O15550); experiment: Inhibition of KDM6A in human MCF-10A cell assessed as ZNF232 gene expression at 50 nM by qRT-PCR analysis; in short: as §1
[11] = target: Lysine-specific demethylase 6A (Homo sapiens) (UniProt O15550); experiment: Inhibition of KDM6A in human MCF-10A cell assessed as PUS3 gene expression at 50 nM by qRT-PCR analysis; in short: as §1
[12] = target: Lysine-specific demethylase 6A (Homo sapiens) (UniProt O15550); experiment: Inhibition of KDM6A in human MCF-10A cell assessed as H2AFY2 gene expression at 50 nM by qRT-PCR analysis; in short: as §1
[13] = target: Lysine-specific demethylase 6A (Homo sapiens) (UniProt O15550); experiment: Inhibition of KDM6A in human MCF-10A cell assessed as CBX4 gene expression at 50 nM by qRT-PCR analysis; in short: as §1
[14] = target: Lysine-specific demethylase 6A (Homo sapiens) (UniProt O15550); experiment: Inhibition of KDM6A in human MCF-10A cell assessed as THOC6 gene expression at 50 nM by qRT-PCR analysis; in short: as §1
[15] = target: Lysine-specific demethylase 6A (Homo sapiens) (UniProt O15550); experiment: Inhibition of KDM6A in human MCF-10A cell assessed as LRRC8D gene expression at 50 nM by qRT-PCR analysis; in short: as §1
[16] = target: Lysine-specific demethylase 6A (Homo sapiens) (UniProt O15550); experiment: Inhibition of KDM6A in human MCF-10A cell assessed as CDK4 gene expression at 50 nM by qRT-PCR analysis; in short: as §1
[17] = target: Lysine-specific demethylase 6A (Homo sapiens) (UniProt O15550); experiment: Inhibition of KDM6A in human MCF-10A cell assessed as ILKAP gene expression at 50 nM by qRT-PCR analysis; in short: as §1
[18] = target: Lysine-specific demethylase 6A (Homo sapiens) (UniProt O15550); experiment: Inhibition of KDM6A in human MCF-10A cell assessed as MED30 gene expression at 50 nM by qRT-PCR analysis; in short: as §1

Measured: inhibition

Sequence of Lysine-specific demethylase 6A (Homo sapiens) (O15550 whole entry): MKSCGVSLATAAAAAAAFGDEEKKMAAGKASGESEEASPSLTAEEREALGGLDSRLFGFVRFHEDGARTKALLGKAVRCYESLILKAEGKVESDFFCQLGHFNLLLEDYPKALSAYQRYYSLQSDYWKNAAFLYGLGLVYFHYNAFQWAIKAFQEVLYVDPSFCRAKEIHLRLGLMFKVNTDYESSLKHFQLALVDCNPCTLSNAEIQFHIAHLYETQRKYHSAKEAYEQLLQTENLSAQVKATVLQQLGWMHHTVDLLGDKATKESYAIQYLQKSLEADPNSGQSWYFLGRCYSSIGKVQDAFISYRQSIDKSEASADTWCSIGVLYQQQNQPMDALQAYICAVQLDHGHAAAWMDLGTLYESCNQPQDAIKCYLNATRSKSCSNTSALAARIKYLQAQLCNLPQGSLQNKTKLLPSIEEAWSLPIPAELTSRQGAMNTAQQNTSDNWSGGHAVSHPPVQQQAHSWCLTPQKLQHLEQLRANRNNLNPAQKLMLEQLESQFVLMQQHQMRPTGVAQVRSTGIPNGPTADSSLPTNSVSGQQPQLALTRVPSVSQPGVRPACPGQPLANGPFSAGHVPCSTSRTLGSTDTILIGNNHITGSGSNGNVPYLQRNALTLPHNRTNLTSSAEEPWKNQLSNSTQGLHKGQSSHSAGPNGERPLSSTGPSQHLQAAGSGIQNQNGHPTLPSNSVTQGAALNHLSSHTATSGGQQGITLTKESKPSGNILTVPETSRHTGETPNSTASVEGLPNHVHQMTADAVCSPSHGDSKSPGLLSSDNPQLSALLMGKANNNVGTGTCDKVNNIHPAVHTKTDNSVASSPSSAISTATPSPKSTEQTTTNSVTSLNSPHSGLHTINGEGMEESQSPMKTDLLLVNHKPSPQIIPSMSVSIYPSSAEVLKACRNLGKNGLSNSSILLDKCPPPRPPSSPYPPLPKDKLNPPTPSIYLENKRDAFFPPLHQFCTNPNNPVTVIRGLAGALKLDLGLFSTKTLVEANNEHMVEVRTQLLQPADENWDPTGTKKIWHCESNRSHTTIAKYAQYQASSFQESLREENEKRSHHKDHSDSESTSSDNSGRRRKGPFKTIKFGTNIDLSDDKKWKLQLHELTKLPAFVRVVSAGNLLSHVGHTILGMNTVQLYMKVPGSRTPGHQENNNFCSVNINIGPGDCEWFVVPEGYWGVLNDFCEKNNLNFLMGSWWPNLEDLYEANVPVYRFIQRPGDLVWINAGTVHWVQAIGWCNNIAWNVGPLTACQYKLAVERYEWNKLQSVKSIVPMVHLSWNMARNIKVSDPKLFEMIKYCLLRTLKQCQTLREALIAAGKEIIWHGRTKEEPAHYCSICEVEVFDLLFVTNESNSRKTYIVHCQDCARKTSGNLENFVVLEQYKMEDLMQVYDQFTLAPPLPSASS

CCOC(=O)CCNc1cc(N2CCc3ccccc3CC2)nc(-c2ccccn2)n1
active: [1] | [2] | [3] | [4] | [5] | [6] | [7] | [8] | [9] | [10] | [11] | [12] | [13] | [14] | [15] | [16] | [17] | [18]
